Measurements taken from ChEMBL document CHEMBL4219078, “Discovery of DSP-1053, a novel benzylpiperidine derivative with potent serotonin transporter inhibitory activity and partial 5-HT1A receptor agonistic activity” (Bioorg Med Chem, 2018).
pIC50, pKi: −log10 of the molar value. Activity calls are given as the source filed them. No cut-off for these calls is given here.

Columns and labels:
[1] = biological target: T1, Sodium-dependent serotonin transporter (Homo sapiens, UniProt P31645); test: Displacement of [3H]-citalopram from human SERT expressed in HEK293 cell membranes after 60 mins by liquid scintillation counting
How it was run: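 Membranes from cells expressing human serotonin transporter; [3H]citalopram radioligand. Ki from IC50 via Cheng–Prusoff (radioligand concentration and Kd). Ki values are means of two or three independent experiments.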

CYP2D6 = CYP2D6 (Homo sapiens, UniProt P10635); test: Drug metabolism in human liver microsomes assessed as CYP2D6-medited compound metabolism at 1 uM after 15 to 30 mins by LC-MS/MS analysis; assay type: ADME; conditions: read-out: Drug metabolism
How it was run: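 Human liver microsomes (1 mg/mL) with 1 µM test substance and 3 mM NADPH (final) in 50 mM potassium phosphate, pH 7.4, at 37 °C; stopped after 15–30 min with 3 volumes methanol. Metabolic rate taken from slope, with and without 4 µM quinidine (final). The quinidine-resistant fraction was assigned to other enzymes; CYP2D6 contribution = total minus that fraction.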

[2] = biological target: T1, Sodium-dependent serotonin transporter; test: Inhibition of human SERT expressed in CHO cells assessed as reduction in [3H]5-HT uptake preincubated for 10 mins followed by [3H]5-HT addition measured after 20 mins by liquid scintillation counting; assay type: cell-based
How it was run: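 CHO cells stably expressing human serotonin transporter; compound or DMSO in reaction buffer pre-incubated with cells at 37 °C for 10 min, then [3H]5-HT plus compound added and incubated 37 °C for 20 min. Cells rinsed twice, lysed, radioactivity counted. IC50 values are means of at least three independent experiments.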

Rattus norvegicus = test: Increase in serotonin levels in Crlj:WI rat frontal cortex assessed as at 10 mg/kg, po administered as single dose at 3 hrs post perfusion by microdialysis relative to baseline control; assay type: functional, organism-based
How it was run: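 Frontal cortex microdialysis in rats. Dialysate (10 µL per 5-min collection, at 20-min intervals) was injected automatically into HPLC for 5-HT. Oral dosing followed at least 3 h of perfusion, once baseline was stable, and sampling continued 3 h after dosing.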

T1 sequence (P31645 whole entry): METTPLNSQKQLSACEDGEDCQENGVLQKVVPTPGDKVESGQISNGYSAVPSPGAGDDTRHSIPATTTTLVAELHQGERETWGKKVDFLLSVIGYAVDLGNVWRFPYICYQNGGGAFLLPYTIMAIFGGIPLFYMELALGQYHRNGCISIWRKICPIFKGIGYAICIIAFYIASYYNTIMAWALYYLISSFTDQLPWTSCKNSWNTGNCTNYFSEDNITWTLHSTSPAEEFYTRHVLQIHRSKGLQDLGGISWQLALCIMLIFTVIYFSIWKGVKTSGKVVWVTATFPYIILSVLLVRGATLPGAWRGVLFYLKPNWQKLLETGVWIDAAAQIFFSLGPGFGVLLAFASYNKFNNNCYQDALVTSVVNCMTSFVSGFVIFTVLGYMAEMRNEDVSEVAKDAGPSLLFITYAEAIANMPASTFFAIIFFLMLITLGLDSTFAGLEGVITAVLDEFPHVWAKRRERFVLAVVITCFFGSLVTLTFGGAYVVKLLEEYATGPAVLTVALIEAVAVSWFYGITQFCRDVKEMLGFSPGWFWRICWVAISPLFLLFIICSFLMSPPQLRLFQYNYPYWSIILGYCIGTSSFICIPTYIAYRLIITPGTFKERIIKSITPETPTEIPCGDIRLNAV
Sequence of CYP2D6 (P10635 whole entry): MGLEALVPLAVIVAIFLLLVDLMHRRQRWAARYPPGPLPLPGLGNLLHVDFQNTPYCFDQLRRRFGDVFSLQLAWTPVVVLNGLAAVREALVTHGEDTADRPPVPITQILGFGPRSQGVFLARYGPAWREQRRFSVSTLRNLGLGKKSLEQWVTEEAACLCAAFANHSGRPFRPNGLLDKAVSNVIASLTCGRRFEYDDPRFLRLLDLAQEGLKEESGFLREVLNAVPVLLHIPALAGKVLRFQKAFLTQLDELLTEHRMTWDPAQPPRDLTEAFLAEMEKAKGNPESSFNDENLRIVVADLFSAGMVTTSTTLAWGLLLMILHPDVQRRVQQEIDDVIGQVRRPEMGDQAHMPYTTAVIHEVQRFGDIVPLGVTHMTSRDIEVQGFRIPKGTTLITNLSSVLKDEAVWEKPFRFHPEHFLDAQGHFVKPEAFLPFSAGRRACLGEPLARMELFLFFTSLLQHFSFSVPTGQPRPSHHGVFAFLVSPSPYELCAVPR

| SMILES | pKi [1] | metabolised at 1 µM (CYP2D6) [%] | pIC50 [2] | Activity (Rattus norvegicus) |
| --- | --- | --- | --- | --- |
| COCCOc1cc(CC2CCN(CCc3ccc4c(c3)C(=O)CCO4)CC2)ccc1C | 8.28 | 48.5 | 7.34 | – |
| COCCOc1ccc(Br)c(CC2CCN(CCc3cc4c(cc3Cl)OCCO4)CC2)c1 | – | 86 | – | – |
| COCCOc1cc(CC2CCN(CCc3cc4c(cc3Cl)OCCO4)CC2)ccc1Br | 8.26 | 75.6 | – | – |
| COCCOc1cc(CC2CCN(CCc3ccc4c(c3)CCCO4)CC2)ccc1Br | 8.76 | 0 | – | – |
| COCCOc1cccc(CC2CCN(CCc3cc4c(cc3Cl)OCCO4)CC2)c1Br | 7.13 | – | – | – |
| COCCOc1cc(CC2CCN(CCc3ccc4c(c3)C(=O)CCO4)CC2)ccc1Cl | 8.47 | 53.5 | 7.79 | – |
| COCCOc1cc(Br)cc(CC2CCN(CCc3ccc4c(c3)OCCO4)CC2)c1 | 7.73 | 49.4 | – | – |
| COCCOc1cc(CC2CCN(CCc3ccc4c(c3)C(=O)CCC4)CC2)ccc1Br | 9.17 | 11.8 | – | – |
| COCCOc1cc(Br)cc(CC2CCN(CCc3cc4c(cc3Cl)OCCO4)CC2)c1 | 7.85 | 64.4 | – | – |
| COCCOc1cc(CC2CCN(CCc3ccc4c(c3)C(=O)CCO4)CC2)ccc1I | 9.39 | – | – | – |
| COCCOc1cc(CC2CCN(CCc3ccc4c(c3)C(=O)CCO4)CC2)ccc1C(C)C | 6.61 | – | – | – |
| COCCOc1cc(CC2CCN(CCc3ccc4c(c3)OCCC4)CC2)ccc1Br | 8.27 | 6.8 | – | – |
| COCCOc1cc(CC2CCN(CCc3ccc4c(c3)C(O)CCO4)CC2)ccc1Br (stereo not given) | 8.07 | 36.4 | – | – |
| COCCOc1cc(Br)cc(CC2CCN(CCc3ccc4c(c3)C(=O)CCO4)CC2)c1 | 8.27 | 14 | – | – |
| COCCOc1cc(CC2CCN(CCc3ccc4c(c3)S(=O)(=O)CCO4)CC2)ccc1Br | 8.59 | 55.8 | – | – |
| CCc1ccc(CC2CCN(CCc3ccc4c(c3)C(=O)CCO4)CC2)cc1OCCOC | 8.01 | 18.4 | – | – |
| COCCOc1cc(CC2CCN(CCc3ccc4c(c3)OCCO4)CC2)ccc1Br | 8.62 | 55.6 | – | – |
| COCCOc1cccc(CC2CCN(CCc3ccc4c(c3)C(=O)CCO4)CC2)c1 | 6.69 | – | – | – |
| COCCOc1cc(CC2CCN(CCc3ccc4c(c3)C(=O)CCO4)CC2)ccc1Br | – | 0 | – | Active |
| COCCOc1cc(CC2CCN(CCc3ccc4c(c3)C(=O)CCCO4)CC2)ccc1Br | 8.93 | 4.2 | – | – |
| COCCOc1cc(CC2CCN(CCc3ccc4c(c3)C(=O)CCO4)CC2)ccc1F | 6.95 | – | – | – |
| COCCOc1cc(CC2CCN(CCc3ccc4c(c3)OCCC4=O)CC2)ccc1Br | 8.85 | 3.6 | – | – |
